The text below walks through data of ChEMBL document CHEMBL4229301, “Open-source discovery of chemical leads for next-generation chemoprotective antimalarials” (2018).

A short description of the assay: Luciferase/luciferin-expressing antifolate-resistant parasites were used to infect a culture of HepG2 cells that were pre-incubated with compounds. Infected hepatocytes emit light due to the luciferase reaction. Assay results are presented as the percent inhibition of light emission compared to control. […]. The class given is functional. The settings on record: Plasmodium berghei, sporozoite; for IC50: read-out: LUCIFERASE INFECTION ASSAY - IC50; for IC90: read-out: LUCIFERASE INFECTION ASSAY - IC90. An outline of the steps:
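HepG2-A16-CD81EGFP cells (3x10³/well) were seeded 20-26 h before infection, and compound was added 18 h before infection (0.5% DMSO final; library screened at 0.250-39 µM, average 10 µM). Each well received 1x10³ P. berghei GFP-Luc sporozoites from A. stephensi salivary glands, then plates were spun at 330xg for 3 min. After 48 h at 37°C, 5% CO₂, BrightGlo luminescence was read and normalized to 64 DMSO and 64 10 µM atovaquone wells.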

Where [1] appears, read: PBLUC_HILL_SLOPE 1.94, PBLUC_R_SQUARED 0.789.
Where [2] appears, read: PBLUC_HILL_SLOPE 1.68, PBLUC_R_SQUARED 0.822.
Setting [3] is: PBLUC_HILL_SLOPE 1.77, PBLUC_R_SQUARED 0.431.

For orientation: IC50 means the concentration at which inhibition is half-maximal. As usually defined, the IC90 is the concentration needed for an effect of 90%. As for `N=c1c2ccccc2nnn1-c1cccc(C(F)(F)F)c1`, under setting [1], the IC50 stood at 796 nM and the IC90 worked out at 2470 nM.
For the molecule `c1ccc(CNc2nc(Nc3ccccc3)nc3ccccc23)cc1`, under setting [2], the IC50 was found to be 476 nM and the IC90 came out at 1760 nM.
Turning to `Cc1cc(Nc2ccc(Cl)cc2)n2nc(C(F)(F)F)nc2n1`, under setting [3], the IC50 stood at 1540 nM and the IC90 is 5320 nM.
